From ChEMBL document CHEMBL1141001, “Synthesis of trans-caffeate analogues and their bioactivities against HIV-1 integrase and cancer cell lines” (Bioorg Med Chem Lett, 2008)
Values belong to the compound of their own block, whether it stands above or below them.

Legend:
[1] = Cytotoxicity against human BCG823 cells by MTT assay; assay type: functional, cell-based
MCF7 = test: Cytotoxicity against human MCF7 cells by MTT assay; assay type: functional, cell-based
A549 = test: Cytotoxicity against human A549 cells by MTT assay; assay type: functional, cell-based
BEL-7404 (Homo sapiens) = test: Cytotoxicity against human BEL-7404 cells by MTT assay
[2] = biological target: Human immunodeficiency virus type 1 integrase (Human immunodeficiency virus 1, UniProt Q7ZJM1); test: Inhibition of HIV1 integrase by ELISA
Sequence of Human immunodeficiency virus type 1 integrase (Q7ZJM1 whole entry): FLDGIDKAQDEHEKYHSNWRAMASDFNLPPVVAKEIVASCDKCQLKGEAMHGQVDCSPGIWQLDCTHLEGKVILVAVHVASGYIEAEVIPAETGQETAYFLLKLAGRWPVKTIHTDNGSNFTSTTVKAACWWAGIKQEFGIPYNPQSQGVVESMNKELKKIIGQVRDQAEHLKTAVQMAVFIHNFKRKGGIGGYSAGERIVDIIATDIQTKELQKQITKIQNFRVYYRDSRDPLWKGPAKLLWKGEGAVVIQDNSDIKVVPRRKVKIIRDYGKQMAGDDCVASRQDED
How it was run: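 HIV-1 integrase activity was read out by ELISA, and inhibition was expressed as an IC50.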

SMILES: COc1c(O)ccc(/C=C/C(=O)OC2CC3CCC2(C)C3(C)C)c1[N+](=O)[O-] (stereo not drawn)
IC50 [1]: 32.1 µM
IC50 (MCF7): 62.3 µM
IC50 (A549): 21.1 µM
IC50 (BEL-7404 (Homo sapiens)): 6.6 µM
IC50 [2]: > 100 µM

SMILES: CCCCCCC(C)OC(=O)/C=C/c1ccc(O)c(O)c1 (stereo not drawn)
IC50 [2]: > 100 µM

SMILES: O=C(/C=C/c1ccc(O)c(O)c1)OCCc1ccccc1 [CAFFEIC ACID PHENETHYL ESTER]
IC50 [1]: 44.6 µM
IC50 (MCF7): 26.7 µM
IC50 (A549): 83.6 µM
IC50 (BEL-7404 (Homo sapiens)): 5.5 µM
IC50 [2]: > 100 µM

SMILES: CC(C)(COC(=O)/C=C/c1ccc(O)c(O)c1)[N+](=O)[O-]
IC50 [2]: > 100 µM

SMILES: C=CCOC(=O)/C=C/c1ccc(O)c(O)c1
IC50 [2]: > 100 µM

SMILES: COc1cc(/C=C/C(=O)OCCc2ccccc2)cc(Cl)c1O
IC50 [2]: > 100 µM

SMILES: CC1(C)C2CCC1(C)C(OC(=O)/C=C/c1ccc(O)c(O)c1[N+](=O)[O-])C2 (stereo not drawn)
IC50 [1]: 117 µM
IC50 (MCF7): 40.7 µM
IC50 (A549): 52.9 µM
IC50 (BEL-7404 (Homo sapiens)): 28.7 µM
IC50 [2]: 13.5 µM

SMILES: COc1c(O)ccc(/C=C/C(=O)OCCc2ccccc2)c1[N+](=O)[O-]
IC50 [2]: > 100 µM

SMILES: CCOC(=O)/C=C/c1ccc(O)c(O)c1 [ETHYL CAFFEATE]
IC50 [2]: > 100 µM

SMILES: C#CCOC(=O)/C=C/c1ccc(O)c(O)c1
IC50 [2]: > 100 µM

SMILES: CC1(C)C2CCC1(C)C(OC(=O)/C=C/c1ccc(O)c(O)c1)C2 (stereo not drawn)
IC50 [1]: 101 µM
IC50 (MCF7): > 300 µM
IC50 (A549): 19.5 µM
IC50 (BEL-7404 (Homo sapiens)): 28.2 µM
IC50 [2]: 19.9 µM

SMILES: O=C(O)/C=C/c1ccc(O)c(O)c1[N+](=O)[O-]
IC50 [2]: > 100 µM

SMILES: CC(C)OC(=O)/C=C/c1ccc(O)c(O)c1
IC50 [2]: > 100 µM

SMILES: COc1cc(/C=C/C(=O)OC2CC3CCC2(C)C3(C)C)cc(Cl)c1O (stereo not drawn)
IC50 [2]: > 100 µM

SMILES: CCCCCCCCOC(=O)/C=C/c1ccc(O)c(O)c1
IC50 [2]: > 100 µM

SMILES: COc1cc(/C=C/C(=O)OCCc2ccccc2)cc([N+](=O)[O-])c1O
IC50 [1]: > 300 µM
IC50 (MCF7): > 300 µM
IC50 (A549): > 300 µM
IC50 (BEL-7404 (Homo sapiens)): > 300 µM
IC50 [2]: > 100 µM

SMILES: O=C(O)/C=C/c1cc(O)c(O)c([N+](=O)[O-])c1
IC50 [2]: 26.8 µM

SMILES: O=C(/C=C/c1ccc(O)c(O)c1)Oc1ccccc1
IC50 [1]: 56.6 µM
IC50 (MCF7): 5.9 µM
IC50 (A549): 75.9 µM
IC50 (BEL-7404 (Homo sapiens)): 44.3 µM
IC50 [2]: > 100 µM

SMILES: COc1cc(/C=C/C(=O)O)cc(Br)c1O
IC50 [2]: > 100 µM

SMILES: O=C(/C=C/c1ccc(O)c(O)c1)OC1CCCCC1
IC50 [1]: 97.6 µM
IC50 (MCF7): 30.3 µM
IC50 (A549): 89.3 µM
IC50 (BEL-7404 (Homo sapiens)): 15.5 µM
IC50 [2]: > 100 µM

SMILES: CCCOC(=O)/C=C/c1ccc(O)c(O)c1
IC50 [2]: > 100 µM

SMILES: O=C(/C=C/c1ccc(O)c(O)c1)OCc1ccccc1 [BENZYL CAFFEATE]
IC50 [1]: 48.1 µM
IC50 (MCF7): 14.1 µM
IC50 (A549): 27.3 µM
IC50 (BEL-7404 (Homo sapiens)): 17.4 µM
IC50 [2]: > 100 µM

SMILES: COC(=O)/C=C/c1ccc(O)c(O)c1 [METHYLCAFFEATE]
IC50 [2]: > 100 µM

SMILES: COc1cc(/C=C/C(=O)O)cc([N+](=O)[O-])c1O
IC50 [2]: > 100 µM

SMILES: COc1cc(/C=C/C(=O)OCCc2ccccc2)cc(Br)c1O
IC50 [1]: > 300 µM
IC50 (MCF7): > 300 µM
IC50 (A549): > 300 µM
IC50 (BEL-7404 (Homo sapiens)): > 300 µM
IC50 [2]: > 100 µM

SMILES: CCCCCCCOC(=O)/C=C/c1ccc(O)c(O)c1
IC50 [2]: > 100 µM

SMILES: O=C(/C=C/c1ccc(O)c(O)c1)Oc1ccc2ccccc2c1
IC50 [1]: 59.8 µM
IC50 (MCF7): 12.8 µM
IC50 (A549): 50 µM
IC50 (BEL-7404 (Homo sapiens)): 58.1 µM
IC50 [2]: > 100 µM

SMILES: CCC(C)OC(=O)/C=C/c1ccc(O)c(O)c1 (stereo not drawn)
IC50 [2]: > 100 µM

Second part, led by results:

IC50 [2]: > 100 µM
SMILES: COc1c(O)ccc(/C=C/C(=O)O)c1[N+](=O)[O-]

IC50 [2]: > 100 µM
SMILES: COc1cc(/C=C/C(=O)OC2CC3CCC2(C)C3(C)C)cc(Br)c1O (stereo not drawn)

IC50 [2]: > 100 µM
SMILES: CCCCCCCCCCCCCCCCCCOC(=O)/C=C/c1ccc(O)c(O)c1

IC50 [2]: > 100 µM
SMILES: CC1(C)C2CCC1(C)C(OC(=O)/C=C/c1cc(O)c(O)c([N+](=O)[O-])c1)C2 (stereo not drawn)

IC50 [2]: 25 µM
SMILES: O=C(/C=C/c1cc(O)c(O)c([N+](=O)[O-])c1)OCCc1ccccc1
IC50 [1]: 22.9 µM
IC50 (MCF7): 12.3 µM
IC50 (A549): 11.4 µM
IC50 (BEL-7404 (Homo sapiens)): 59.7 µM

IC50 [2]: > 100 µM
SMILES: O=C(/C=C/c1ccc(O)c(O)c1[N+](=O)[O-])OCCc1ccccc1
IC50 [1]: 27.8 µM
IC50 (MCF7): 28.8 µM
IC50 (A549): 8.7 µM
IC50 (BEL-7404 (Homo sapiens)): 10.2 µM

IC50 [2]: > 100 µM
SMILES: CCCCOC(=O)/C=C/c1ccc(O)c(O)c1 [BUTYL CAFFEATE]

IC50 [2]: > 100 µM
SMILES: CC(C)(C)OC(=O)/C=C/c1ccc(O)c(O)c1

IC50 [2]: > 100 µM
SMILES: COc1cc(/C=C/C(=O)O)ccc1O [FERULATE]

IC50 [2]: > 100 µM
SMILES: COc1cc(/C=C/C(=O)OC2CC3CCC2(C)C3(C)C)cc([N+](=O)[O-])c1O (stereo not drawn)

IC50 [2]: > 100 µM
SMILES: COc1cc(/C=C/C(=O)O)cc(Cl)c1O

IC50 [2]: > 100 µM
SMILES: O=C(O)/C=C/c1ccc(O)c(O)c1 [CAFFEIC ACID]
